Reference: paper PMC2232887 (The Journal of General Physiology, 2000)
Several values for one entry are separate records, joined by “and”; a condition that tells them apart may be missing. Equal values may be shown once. Read-outs that look alike come from different tables or passages of the source.

Columns and labels:
[1] = tested on: native rod CNG channels; assay: Inside-out patch recording of native rod CNG channels from rod outer segments; format: biochemical, tiger salamanders (Ambystoma tigrinum); details: for effect on the kinetics, cGMP sensitivity, or maximal current: in the absence of genistein
Summary of the method: (§1)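 Dark-adapted (1 h) tiger salamanders were anaesthetised in ice-cold […] (1 g/liter, 20 min). Retinas were triturated under dim red light, and inside-out patches were excised from rod or cone outer segments. Pipettes were 3–5 MΩ (115 mM NaCl, 5 EGTA, 1 EDTA, 5 HEPES, pH 7.5). Held at −75 mV; currents normalised to 2 mM cGMP Imax. Closed channels were pre-exposed 1 min to test compound, then given 2 mM cGMP. Ki from modified Hill fit.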

[2] = tested on: heteromeric RETα+β channels; format: biochemical, bovine; details: 10 μM L-cis diltiazem, saturating (2 mM) cGMP
[3] = biological target: hybrid OLFα+RETβ channels (UniProt Q00195+Q28181); format: biochemical; details: for block of channels by L-cis diltiazem: 10 μM L-cis diltiazem
Summary of the method: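 Xenopus oocytes were co-injected with olfactory α and rod β subunit mRNAs. Inside-out patches were recorded at 21–24°C in standard patch solution (115 mM NaCl, 5 EGTA, 1 EDTA, 5 HEPES, pH 7.5), held at −75 mV. Rod β incorporation was checked by applying 10 μM l-cis diltiazem. Currents were normalised to Imax at 2 mM cGMP.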

[4] = biological target: T1, homomeric RETα channels (α subunits of the bovine rod photoreceptor CNG channel) (Bos taurus, UniProt Q00194); format: biochemical
T1 sequence (Q00194 1-690): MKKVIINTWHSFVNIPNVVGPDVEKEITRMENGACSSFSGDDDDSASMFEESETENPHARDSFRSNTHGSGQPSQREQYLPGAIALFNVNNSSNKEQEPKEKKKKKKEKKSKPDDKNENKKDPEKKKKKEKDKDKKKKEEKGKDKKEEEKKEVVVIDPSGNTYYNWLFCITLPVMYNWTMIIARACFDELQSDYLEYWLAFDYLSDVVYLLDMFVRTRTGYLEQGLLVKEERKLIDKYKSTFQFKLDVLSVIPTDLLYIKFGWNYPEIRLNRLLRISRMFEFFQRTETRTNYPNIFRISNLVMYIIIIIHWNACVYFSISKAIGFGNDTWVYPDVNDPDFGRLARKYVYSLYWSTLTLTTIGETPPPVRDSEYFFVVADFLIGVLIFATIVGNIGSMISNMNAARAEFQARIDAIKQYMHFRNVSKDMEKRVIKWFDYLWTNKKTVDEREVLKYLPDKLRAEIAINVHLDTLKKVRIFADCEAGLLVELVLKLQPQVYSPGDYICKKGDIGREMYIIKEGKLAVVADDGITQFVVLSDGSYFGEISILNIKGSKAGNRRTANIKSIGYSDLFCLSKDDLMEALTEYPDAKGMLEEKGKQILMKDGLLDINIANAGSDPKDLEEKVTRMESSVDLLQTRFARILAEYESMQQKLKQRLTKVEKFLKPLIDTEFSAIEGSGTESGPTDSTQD
Summary of the method: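 Bovine rod CNG α-subunit cRNA was injected into Xenopus oocytes (50 nl at 1 ng/nl). After 2–7 d, vitelline membrane was removed. Inside-out patches were recorded at 21–24°C with 2–3 MΩ pipettes in standard patch solution (115 mM NaCl, 5 EGTA, 1 EDTA, 5 HEPES, pH 7.5), held at −75 mV. Perfusion switched in 50 ms. Test compound (DMSO stock) was applied before or after 2 mM cGMP. Ki and Hill coefficient from modified Hill fit.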

[5] = biological target: T2, heteromeric OLFα+β channels (Rattus norvegicus, UniProt Q00195+Q64359); format: biochemical; details: closed and fully activated channels
T2 sequence (Q00195 1-664): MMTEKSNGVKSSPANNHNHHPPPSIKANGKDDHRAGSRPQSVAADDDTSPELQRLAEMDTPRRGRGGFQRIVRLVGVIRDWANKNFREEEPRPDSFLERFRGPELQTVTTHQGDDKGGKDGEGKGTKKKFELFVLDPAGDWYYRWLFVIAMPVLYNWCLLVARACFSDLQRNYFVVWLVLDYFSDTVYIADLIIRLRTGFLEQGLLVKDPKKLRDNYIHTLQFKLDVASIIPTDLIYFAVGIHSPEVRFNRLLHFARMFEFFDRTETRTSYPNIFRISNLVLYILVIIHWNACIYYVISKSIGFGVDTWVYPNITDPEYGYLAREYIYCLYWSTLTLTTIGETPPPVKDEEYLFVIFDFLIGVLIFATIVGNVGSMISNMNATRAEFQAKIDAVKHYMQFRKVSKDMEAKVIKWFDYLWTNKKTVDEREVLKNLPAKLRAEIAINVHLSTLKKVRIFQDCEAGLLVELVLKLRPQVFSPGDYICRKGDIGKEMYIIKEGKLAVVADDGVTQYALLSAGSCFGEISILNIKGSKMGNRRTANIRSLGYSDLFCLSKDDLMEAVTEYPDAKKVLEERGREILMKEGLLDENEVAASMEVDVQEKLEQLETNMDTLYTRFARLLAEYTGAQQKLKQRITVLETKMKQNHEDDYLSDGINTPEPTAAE
T2 sequence (Q64359 1-575): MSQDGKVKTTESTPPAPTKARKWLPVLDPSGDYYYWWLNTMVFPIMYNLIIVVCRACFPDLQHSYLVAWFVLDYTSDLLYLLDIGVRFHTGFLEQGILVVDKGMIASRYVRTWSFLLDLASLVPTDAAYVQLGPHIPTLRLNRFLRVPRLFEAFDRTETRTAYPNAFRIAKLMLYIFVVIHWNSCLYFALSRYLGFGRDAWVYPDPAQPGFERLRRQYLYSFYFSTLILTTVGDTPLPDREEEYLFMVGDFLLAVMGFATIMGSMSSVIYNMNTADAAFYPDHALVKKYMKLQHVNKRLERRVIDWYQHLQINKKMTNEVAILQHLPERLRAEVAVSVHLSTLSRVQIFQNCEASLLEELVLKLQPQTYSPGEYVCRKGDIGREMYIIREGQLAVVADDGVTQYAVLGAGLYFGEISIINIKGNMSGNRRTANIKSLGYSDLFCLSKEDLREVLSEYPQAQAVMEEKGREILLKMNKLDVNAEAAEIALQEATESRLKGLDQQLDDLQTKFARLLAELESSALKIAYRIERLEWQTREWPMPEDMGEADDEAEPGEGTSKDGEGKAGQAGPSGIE

[6] = biological target: T3, homomeric OLFα channels (rat olfactory CNG channels) (Rattus norvegicus, UniProt Q00195); format: biochemical; details: concentrations up to 500 μM
T3 sequence (Q00195 1-664): T2 sequence (Q00195 1-664)

[7] = biological target: heteromeric RETα+β channels (Bos taurus, UniProt Q00194); format: biochemical, bovine
[8] = tested on: native cone CNG channels; assay: Inside-out patch recording of native cone CNG channels from cone outer segments; format: biochemical, tiger salamanders (Ambystoma tigrinum)
Summary of the method: as §1

[9] = tested on: native olfactory CNG channels; format: biochemical, tiger salamanders
Summary of the method: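 Olfactory epithelium from land-phase tiger salamanders was digested with papain for 18–22 min at 21°C, washed 10 min in ice-cold solution and triturated to single neurons. Excised patches used 10–20 MΩ pipettes. Held at −75 mV; currents normalised to 2 mM cGMP Imax; mean ± SEM.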

[10] = fully activated, saturating cGMP (2 mM)
[11] = closed channels, saturating genistein (500 μM)

Sequence of heteromeric RETα+β channels (Bos taurus, UniProt Q00194) (Q28181 whole entry partner, one chain of several): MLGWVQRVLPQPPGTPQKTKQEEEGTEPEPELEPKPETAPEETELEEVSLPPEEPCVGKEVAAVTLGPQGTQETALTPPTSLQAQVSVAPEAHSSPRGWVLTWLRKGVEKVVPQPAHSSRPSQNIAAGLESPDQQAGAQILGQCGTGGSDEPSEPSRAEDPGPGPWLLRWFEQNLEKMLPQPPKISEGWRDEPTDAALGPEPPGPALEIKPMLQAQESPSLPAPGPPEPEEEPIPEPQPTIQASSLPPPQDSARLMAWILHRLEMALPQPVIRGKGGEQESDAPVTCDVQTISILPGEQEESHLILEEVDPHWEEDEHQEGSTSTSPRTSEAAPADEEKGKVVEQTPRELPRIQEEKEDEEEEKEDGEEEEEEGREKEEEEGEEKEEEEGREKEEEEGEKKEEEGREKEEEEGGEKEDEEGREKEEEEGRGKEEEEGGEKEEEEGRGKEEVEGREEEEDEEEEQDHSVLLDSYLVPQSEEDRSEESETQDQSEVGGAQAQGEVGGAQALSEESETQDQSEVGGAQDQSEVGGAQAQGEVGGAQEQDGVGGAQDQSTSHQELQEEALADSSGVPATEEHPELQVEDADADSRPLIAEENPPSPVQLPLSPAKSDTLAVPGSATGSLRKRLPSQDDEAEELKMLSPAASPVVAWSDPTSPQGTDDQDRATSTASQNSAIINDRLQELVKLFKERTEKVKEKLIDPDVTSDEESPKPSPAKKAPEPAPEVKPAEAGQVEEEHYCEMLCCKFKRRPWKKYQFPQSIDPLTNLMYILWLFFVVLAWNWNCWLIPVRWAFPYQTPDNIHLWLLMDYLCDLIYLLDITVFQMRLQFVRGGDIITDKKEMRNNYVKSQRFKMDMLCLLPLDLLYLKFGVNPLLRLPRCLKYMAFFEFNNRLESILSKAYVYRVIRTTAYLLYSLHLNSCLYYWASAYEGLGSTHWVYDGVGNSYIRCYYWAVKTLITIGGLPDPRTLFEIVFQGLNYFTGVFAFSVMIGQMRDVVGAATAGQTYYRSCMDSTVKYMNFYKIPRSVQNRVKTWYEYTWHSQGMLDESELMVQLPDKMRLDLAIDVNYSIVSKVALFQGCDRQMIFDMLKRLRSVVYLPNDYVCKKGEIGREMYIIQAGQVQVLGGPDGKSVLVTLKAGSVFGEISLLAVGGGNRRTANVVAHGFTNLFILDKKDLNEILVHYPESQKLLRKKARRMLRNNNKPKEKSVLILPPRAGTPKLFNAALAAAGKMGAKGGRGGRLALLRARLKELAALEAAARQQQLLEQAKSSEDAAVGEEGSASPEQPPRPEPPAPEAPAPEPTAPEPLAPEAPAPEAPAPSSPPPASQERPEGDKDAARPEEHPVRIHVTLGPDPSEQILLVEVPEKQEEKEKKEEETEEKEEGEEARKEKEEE
Sequence of hybrid OLFα+RETβ channels (Q28181 whole entry, one chain of several): as the sequence (Q28181 whole entry partner, one chain of several) above

O=CN/C=C/c1cc(O)ccc1O [erbstatin]
effect on the kinetics, cGMP sensitivity, or maximal current [1]: no effect

COc1ccc([C@H]2Sc3ccccc3N(CCN(C)C)C(=O)[C@H]2OC(C)=O)cc1 (relative stereo) [L-cis diltiazem]
inhibition of channels by L-cis diltiazem ([2]; RETα to RETβ mRNA ratio 1:5): 50% | inhibition of channels by L-cis diltiazem ([2]; RETα to RETβ mRNA ratio 1:8): 78% | inhibition of channels by L-cis diltiazem ([2]; RETα to RETβ mRNA ratio 1:10): 80% | block of channels by L-cis diltiazem ([3]; OLFα to RETβ mRNA ratio 1:1.5): 36.8 ± 2.9% | block of channels by L-cis diltiazem ([3]; OLFα to RETβ mRNA ratio 1:3): 32.8 ± 1.4%

O=c1c(-c2ccc(O)cc2)coc2cc(O)cc(O)c12 [genistein]
Hill coefficient of genistein inhibition ([4]; closed channels): ~2 | inhibition of fully activated channels by genistein [4, 10]: 67 ± 4% | Hill coefficient of genistein inhibition ([4]; open, fully activated channels): ~1 | time constant of genistein inhibition ([4]; open, fully activated channels): 9 s | Ki ([4]; read-out: apparent K i for genistein, closed channels): 4 µM | genistein inhibition compared with native olfactory channels [5]: inhibited to an even greater extent than were native olfactory channels | genistein inhibition of closed channels ([6]; closed channels): fails to inhibit | genistein inhibition of fully activated channels ([6]; fully activated channels): fails to inhibit | Hill coefficient of genistein inhibition ([7]; closed channels): ~2 and ~1 | Hill coefficient of genistein inhibition ([7]; open, fully activated channels): ~1 | time constant of genistein inhibition ([7]; open, fully activated channels): ~1 s | maximal inhibition of closed channels by saturating genistein [8, 11]: 50 ± 3% | inhibition of fully activated channels by genistein [8, 10]: 37 ± 3% | maximal inhibition of closed channels by saturating genistein [9, 11]: 28 ± 4% | inhibition of fully activated channels by genistein [9, 10]: 11 ± 4% | τ of slowly activating CNG current component after genistein pretreatment ([1]; closed channels pre-exposed to 100 μM genistein for 1 min, then 2 mM cGMP): 8.5 s | maximal inhibition of closed channels by saturating genistein [1, 11]: 61 ± 8% | inhibition of fully activated channels by genistein [1, 10]: 31 ± 4% | time constant of genistein inhibition ([1]; open, fully activated channels): 1.2 s | effect of genistein on hybrid channels ([3]; closed and fully activated states): no effect

Nc1ncnc2c1ncn2[C@@H]1O[C@H](COP(=O)(O)OP(=O)(O)NP(=O)(O)O)[C@@H](O)[C@H]1O [AMP-PNP, adenylylimidodiphosphate]
effect on the kinetics, cGMP sensitivity, or maximal current [1]: no effect
